{"source": "ChEMBL document CHEMBL1122871", "about": "“Monocyclic pteridine analogues. Inhibition of Escherichia coli dihydropteroate synthase by 6-amino-5-nitrosoisocytosines” (J Med Chem, 1985)", "key": {"[1]": {"molecular_target": "T1, Dihydropteroate synthase (Escherichia coli K-12, UniProt P0AC13)", "T1 sequence (P0AC13 whole entry)": "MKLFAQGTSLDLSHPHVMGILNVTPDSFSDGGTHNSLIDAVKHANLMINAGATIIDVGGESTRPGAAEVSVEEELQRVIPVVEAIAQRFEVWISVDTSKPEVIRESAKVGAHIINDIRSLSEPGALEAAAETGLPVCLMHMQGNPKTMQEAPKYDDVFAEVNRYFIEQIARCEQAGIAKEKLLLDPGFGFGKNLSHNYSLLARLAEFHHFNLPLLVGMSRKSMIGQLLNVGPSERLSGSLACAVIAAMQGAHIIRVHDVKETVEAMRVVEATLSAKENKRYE", "experiment": "(§1) In vitro inhibition of dihydropteroate synthase from Escherichia coli.", "settings": "read-out: I50", "method_in_brief": "(§2)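 Partially purified synthase from E. coli B. The assay used [14C]carboxy-p-aminobenzoic acid as substrate. Paper chromatography separated radiolabelled dihydropteroate from unreacted substrate. Results were given as the micromolar concentration giving 50% inhibition, or as percent inhibition at a stated concentration.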"}, "[2]": {"molecular_target": "T2, Dihydropteroate synthase (Escherichia coli K-12) (UniProt P0AC13)", "T2 sequence (whole entry)": "T1 sequence (P0AC13 whole entry)", "experiment": "In vitro percent inhibition of dihydropteroate synthase from Escherichia coli at 20 uM", "method_in_brief": "as §2"}, "[3]": {"molecular_target": "T2, Dihydropteroate synthase (Escherichia coli K-12)", "experiment": "as §1", "set-up": "concentration or dose not given beside the values", "settings": "concentration not given here", "method_in_brief": "as §2"}, "[4]": {"molecular_target": "T2, Dihydropteroate synthase (Escherichia coli K-12)", "experiment": "Kinetic constant for synthase inhibition", "method_in_brief": "(§3)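 Kinetic runs varied either the pterin substrate or PABA across inhibitor levels. Velocity was nmol dihydropteroate formed in a 12-min incubation at 37 °C, plotted as double reciprocals. Data were computer-fitted to competitive or noncompetitive inhibition models and statistically tested for fit to each model.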"}, "[5]": {"molecular_target": "T1, Dihydropteroate synthase", "experiment": "Inhibitory activity against binding of para-aminobenzoic acid to synthase", "settings": "read-out: I50", "method_in_brief": "as §3"}}, "note": "pIC50: −log10 of the molar value.", "data": [{"smiles": "Cc1cc(NS(=O)(=O)c2ccc(N)cc2)no1", "note": "[SULFAMETHOXAZOLE]", "values": [{"measurement": "pIC50", "setting": "[1]", "result": 5.33}]}, {"smiles": "N#Cc1c(O)nc(N)nc1NCCCCc1ccccc1", "values": [{"measurement": "pIC50", "setting": "[1]", "result": 3.54}]}, {"smiles": "CSc1nc(N)nc(O)c1N=O", "values": [{"measurement": "inhibition", "setting": "[2]", "result": 17, "unit": "%"}]}, {"smiles": "Nc1nc(O)c(N=O)c(Nc2ccccc2)n1", "values": [{"measurement": "inhibition", "setting": "[3]", "result": "< 10", "unit": "%"}, {"measurement": "pIC50", "setting": "[1]", "result": "< 4.00"}]}, {"smiles": "Nc1nc(O)c(N=O)c(NCCCCc2ccccc2)n1", "values": [{"measurement": "pIC50", "setting": "[1]", "result": 5.60}]}, {"smiles": "CC(C)Nc1nc(N)nc(O)c1N=O", "values": [{"measurement": "pIC50", "setting": "[1]", "result": 3.68}]}, {"smiles": "CNc1nc(N)nc(O)c1C=O", "values": [{"measurement": "inhibition", "setting": "[3]", "result": "< 10", "unit": "%"}, {"measurement": "pIC50", "setting": "[1]", "result": "< 3.52"}]}, {"smiles": "Nc1nc(O)c(N=O)c(NCCCCCc2ccccc2)n1", "values": [{"measurement": "pIC50", "setting": "[1]", "result": 5.23}]}, {"smiles": "Nc1nc(N)c(N=O)c(=O)[nH]1", "values": [{"measurement": "pIC50", "setting": "[1]", "result": 5.24}]}, {"smiles": "Nc1nc(O)c(N=O)c(NCCCOc2ccccc2)n1", "values": [{"measurement": "Kis", "setting": "[4]", "result": 0.69, "unit": "µM"}, {"measurement": "pIC50", "setting": "[1]", "result": 5.43}]}, {"smiles": "Nc1nc(O)c(N=O)c(NCCCO)n1", "values": [{"measurement": "pIC50", "setting": "[1]", "result": 4.46}]}, {"smiles": "Nc1nc(O)c(C=O)c(NCCCCc2ccccc2)n1", "values": [{"measurement": "inhibition", "setting": "[3]", "result": "< 10", "unit": "%"}, {"measurement": "pIC50", "setting": "[1]", "result": "< 4.00"}]}, {"smiles": "Nc1nc(O)c(N=O)c(NCCCc2ccccc2)n1", "values": [{"measurement": "pIC50", "setting": "[1]", "result": 5.11}]}, {"smiles": "CCNc1nc(N)nc(O)c1N=O", "values": [{"measurement": "pIC50", "setting": "[1]", "result": 4.96}]}, {"smiles": "CNc1nc(N)nc(O)c1N=O", "values": [{"measurement": "Kis", "setting": "[4]", "result": 0.085, "unit": "µM"}, {"measurement": "pIC50", "setting": "[1]", "result": 5.80}]}, {"smiles": "CNc1nc(N)[nH]c(=O)c1[N+](=O)[O-]", "values": [{"measurement": "pIC50", "setting": "[1]", "result": 5.55}]}, {"smiles": "Nc1ccc(S(=O)(=O)Nc2nccs2)cc1", "note": "[SULFATHIAZOLE]", "values": [{"measurement": "pIC50", "setting": "[1]", "result": 5.60}]}, {"smiles": "Nc1nc(O)c(N=O)c(NCc2ccccc2)n1", "values": [{"measurement": "pIC50", "setting": "[1]", "result": 4.89}]}, {"smiles": "CNc1cc(O)nc(N)n1", "values": [{"measurement": "inhibition", "setting": "[3]", "result": "< 10", "unit": "%"}, {"measurement": "pIC50", "setting": "[1]", "result": "< 3.96"}]}, {"smiles": "Nc1nc(O)c([N+](=O)[O-])c(NCCCCc2ccccc2)n1", "values": [{"measurement": "pIC50", "setting": "[1]", "result": 4.68}]}, {"smiles": "CCN(CC)c1nc(N)nc(O)c1N=O", "values": [{"measurement": "pIC50", "setting": "[1]", "result": 3.71}]}, {"smiles": "Nc1nc(O)c(N=O)c(NCCCCCCc2ccccc2)n1", "values": [{"measurement": "pIC50", "setting": "[1]", "result": 5.05}]}, {"smiles": "Nc1nccc(O)n1", "values": [{"measurement": "inhibition", "setting": "[3]", "result": "< 10", "unit": "%"}, {"measurement": "pIC50", "setting": "[1]", "result": "< 3.30"}]}, {"smiles": "Nc1nc(O)c(N=O)c(NCCCCCCCc2ccccc2)n1", "values": [{"measurement": "pIC50", "setting": "[5]", "result": 5.85}, {"measurement": "pIC50", "setting": "[1]", "result": 5.85}]}, {"smiles": "Nc1nc(O)c(N=O)c(NCCCS(=O)(=O)c2ccccc2)n1", "values": [{"measurement": "pIC50", "setting": "[1]", "result": 4.74}]}, {"smiles": "Nc1nc(O)c(N=O)c(NCCc2ccccc2)n1", "values": [{"measurement": "pIC50", "setting": "[1]", "result": 5.38}]}, {"smiles": "Nc1nc(O)c(N=O)c(O)n1", "values": [{"measurement": "inhibition", "setting": "[3]", "result": "< 10", "unit": "%"}, {"measurement": "pIC50", "setting": "[1]", "result": "< 3.70"}]}]}
